From ChEMBL document CHEMBL1765045, “Fine-tuning the selectivity of aldosterone synthase inhibitors: structure-activity and structure-selectivity insights from studies of heteroaryl substituted 1,2,5,6-tetrahydropyrrolo[3,2,1-ij]quinolin-4-one derivatives” (J Med Chem, 2011)

Columns and labels:
CYP2C19 = CYP2C19 (Homo sapiens, UniProt P33261); test: Inhibition of human CYP2C19 expressed in baculovirus-infected insect microsomes at 1 uM; assay type: ADME, Microsome
How it was run: (§1)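 Recombinant human CYP1A2, 2B6, 2C9, 2C19, 2D6 or 3A4 in baculovirus-infected insect microsomes (Supersomes), run per manufacturer's protocol. Inhibitor at 1 and 10 μM; percent inhibition is the mean of two experiments.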

CYP2B6 = target: T1, CYP2B6 (Homo sapiens, UniProt P20813); test: Inhibition of human CYP2B6 expressed in baculovirus-infected insect microsomes at 1 uM; assay type: ADME, Microsome; how it was run: as §1
T1 sequence (P20813 whole entry): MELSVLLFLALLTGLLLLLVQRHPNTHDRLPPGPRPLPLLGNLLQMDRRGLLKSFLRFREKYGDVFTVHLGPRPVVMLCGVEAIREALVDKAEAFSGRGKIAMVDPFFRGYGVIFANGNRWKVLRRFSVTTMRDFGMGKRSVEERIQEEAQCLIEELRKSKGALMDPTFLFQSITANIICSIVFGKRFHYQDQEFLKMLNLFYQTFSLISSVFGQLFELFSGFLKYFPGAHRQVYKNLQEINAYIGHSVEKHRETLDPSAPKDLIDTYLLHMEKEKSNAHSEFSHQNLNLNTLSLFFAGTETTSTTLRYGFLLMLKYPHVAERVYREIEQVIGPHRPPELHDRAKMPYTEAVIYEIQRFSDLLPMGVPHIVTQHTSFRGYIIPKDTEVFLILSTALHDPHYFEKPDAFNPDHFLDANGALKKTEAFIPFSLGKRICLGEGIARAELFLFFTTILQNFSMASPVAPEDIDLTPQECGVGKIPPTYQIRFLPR

CYP17 = target: T2, CYP17 (Homo sapiens, UniProt P05093); test: Inhibition of human CYP17 expressed in Escherichia coli using progesterone substrate at 2 uM; conditions: recombinant human CYP17 expressed in Escherichia coli, probe progesterone
T2 sequence (P05093 whole entry): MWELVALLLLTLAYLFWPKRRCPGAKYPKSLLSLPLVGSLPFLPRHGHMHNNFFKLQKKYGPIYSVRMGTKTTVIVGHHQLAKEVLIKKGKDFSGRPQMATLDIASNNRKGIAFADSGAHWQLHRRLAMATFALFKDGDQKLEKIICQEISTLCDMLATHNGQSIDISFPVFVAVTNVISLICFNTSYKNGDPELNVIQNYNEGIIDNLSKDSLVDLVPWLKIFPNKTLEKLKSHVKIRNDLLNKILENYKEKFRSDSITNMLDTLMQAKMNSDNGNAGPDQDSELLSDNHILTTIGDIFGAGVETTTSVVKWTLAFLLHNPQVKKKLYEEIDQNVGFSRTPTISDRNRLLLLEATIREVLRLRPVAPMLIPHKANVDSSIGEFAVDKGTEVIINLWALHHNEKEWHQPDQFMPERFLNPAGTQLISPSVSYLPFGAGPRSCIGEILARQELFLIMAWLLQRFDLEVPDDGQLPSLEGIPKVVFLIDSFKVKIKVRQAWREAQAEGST
How it was run: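 50000g sediment of E. coli homogenate recombinantly expressing human CYP17. Progesterone substrate at 25 μM, inhibitor tested at 2 μM.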

[1] = target: T3, Cytochrome P450 11B2, mitochondrial (Homo sapiens, UniProt P19099); test: Inhibition of human CYP11B2 expressed in hamster V79 MZh cells assessed as conversion of [4-14C]-11-deoxycorticosterone substrate at 500 nM by HPTLC assay; assay type: cell-based; conditions: V79MZh
T3 sequence (P19099 whole entry): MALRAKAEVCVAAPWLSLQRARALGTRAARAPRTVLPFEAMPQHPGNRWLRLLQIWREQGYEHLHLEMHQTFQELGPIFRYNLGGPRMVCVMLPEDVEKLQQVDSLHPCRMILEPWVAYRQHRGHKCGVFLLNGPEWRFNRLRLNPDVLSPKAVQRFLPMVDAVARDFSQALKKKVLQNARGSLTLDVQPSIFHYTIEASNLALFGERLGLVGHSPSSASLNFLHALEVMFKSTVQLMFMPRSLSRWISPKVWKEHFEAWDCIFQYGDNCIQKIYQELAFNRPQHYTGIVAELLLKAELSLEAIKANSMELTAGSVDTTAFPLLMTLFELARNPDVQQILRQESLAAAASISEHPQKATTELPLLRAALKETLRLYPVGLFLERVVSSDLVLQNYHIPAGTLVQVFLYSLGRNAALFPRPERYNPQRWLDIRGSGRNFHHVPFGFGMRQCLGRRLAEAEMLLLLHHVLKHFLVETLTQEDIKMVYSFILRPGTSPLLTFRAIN
How it was run: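 V79 MZh cells expressing human CYP11B2 given [4-14C]-11-deoxycorticosterone, 100 nM, with inhibitor at a single 500 nM concentration. Ethyl acetate extraction, then HPTLC/phosphoimager readout of conversion. Percent inhibition is the mean of at least three experiments.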

Homo sapiens = species: Homo sapiens; test: Selectivity ratio of IC50 for human CYP11B1 to IC50 for human CYP11B2
How it was run: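 Ratio of IC50 values from V79 MZh cell assays for human CYP11B1 and CYP11B2, IC50 CYP11B1/IC50 CYP11B2. Both assays used [4-14C]-11-deoxycorticosterone, 100 nM, inhibitor at ≥3 concentrations and HPTLC/phosphoimager readout of conversion.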

aromatase (CYP19) = target: T4, aromatase (CYP19) (Homo sapiens, UniProt P11511); test: Inhibition of aromatase at 0.5 uM
T4 sequence (P11511 whole entry): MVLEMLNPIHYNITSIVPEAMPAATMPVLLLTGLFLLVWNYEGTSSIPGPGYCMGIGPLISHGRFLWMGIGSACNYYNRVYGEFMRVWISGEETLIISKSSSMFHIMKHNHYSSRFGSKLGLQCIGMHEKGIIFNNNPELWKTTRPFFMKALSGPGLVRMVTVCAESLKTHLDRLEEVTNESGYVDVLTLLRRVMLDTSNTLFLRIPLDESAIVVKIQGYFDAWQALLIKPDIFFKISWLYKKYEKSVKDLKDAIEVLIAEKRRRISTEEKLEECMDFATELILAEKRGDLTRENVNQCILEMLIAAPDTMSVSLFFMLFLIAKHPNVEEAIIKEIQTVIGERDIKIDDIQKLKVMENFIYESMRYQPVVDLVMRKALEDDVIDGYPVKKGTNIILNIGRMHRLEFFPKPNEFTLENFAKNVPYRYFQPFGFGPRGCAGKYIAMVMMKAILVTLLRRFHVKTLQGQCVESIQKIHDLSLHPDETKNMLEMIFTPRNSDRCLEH
How it was run: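 Human placental microsomes as CYP19 source, [1β-3H]androstenedione substrate at 500 nM, inhibitor at 500 nM. Modified Thompson–Siiteri method, with fadrozole as reference.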

Chain of CYP2C19 (P33261 whole entry): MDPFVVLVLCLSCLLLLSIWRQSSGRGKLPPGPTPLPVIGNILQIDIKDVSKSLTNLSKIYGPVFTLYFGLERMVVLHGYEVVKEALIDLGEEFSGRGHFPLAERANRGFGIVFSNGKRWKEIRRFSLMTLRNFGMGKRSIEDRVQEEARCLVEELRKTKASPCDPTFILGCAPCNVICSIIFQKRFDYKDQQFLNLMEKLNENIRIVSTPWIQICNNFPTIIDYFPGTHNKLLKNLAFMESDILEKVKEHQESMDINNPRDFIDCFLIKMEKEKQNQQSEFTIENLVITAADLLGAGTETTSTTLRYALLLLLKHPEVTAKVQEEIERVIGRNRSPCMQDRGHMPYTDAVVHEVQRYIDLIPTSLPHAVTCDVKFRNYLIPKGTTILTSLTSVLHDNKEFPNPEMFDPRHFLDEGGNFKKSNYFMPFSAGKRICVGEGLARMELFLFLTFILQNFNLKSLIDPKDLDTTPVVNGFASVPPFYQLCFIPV

| inhibition at 1 µM (CYP2C19) [%] | inhibition at 1 µM (CYP2B6) [%] | inhibition at 2 µM (CYP17) [%] | inhibition at 0.5 µM [1] [%] | Ratio IC50 (Homo sapiens) | inhibition at 0.5 µM (aromatase (CYP19)) [%] | SMILES |
| --- | --- | --- | --- | --- | --- | --- |
| 7 | < 5 | < 5 | 98 |  |  | COc1cncc(-c2cc3c4c(c2)CCN4C(=O)CC3)c1 |
| < 5 | < 5 | 6 | 90 | 650 |  | O=C1CCc2cc(-c3cccnc3)cc3c2N1CC3 |
| 8 | 27 | 6 | 95 |  | 69 | O=C1CCc2cc(-c3cccnc3)cc3c2N1CCC3 |
|  | < 5 | 7 | 97 |  |  | O=C1CCc2cc(-c3cncc(-c4cccc(F)c4)c3)cc3c2N1CC3 |
